Test results taken from ChEMBL document CHEMBL4390704, “1-Aryl-3-(4-methoxybenzyl)ureas as potentially irreversible glycogen synthase kinase 3 inhibitors: Synthesis and biological evaluation” (Bioorg Med Chem Lett, 2019).
pIC50: −log10 of the molar value. The source made the active and inactive calls. The calls are words filed in the database; no cut-off is given here.

Each compound was assayed against T1, Glycogen synthase kinase-3 beta (Homo sapiens, UniProt P49841) (assay: Time-dependent irreversible inhibition of recombinant human GSK3beta at 0.05 to 0.2 uM using prephosphorylated peptide as substrate by Kinase-glo luminescence assay).
Summary of the method: (§1)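 Inhibitor pre-incubated with GSK-3β for varying lengths of time before the kinase reaction. Inhibition is expressed as percentage inhibition at each pre-incubation time.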
Target sequence in this assay (P49841 whole entry, looked up): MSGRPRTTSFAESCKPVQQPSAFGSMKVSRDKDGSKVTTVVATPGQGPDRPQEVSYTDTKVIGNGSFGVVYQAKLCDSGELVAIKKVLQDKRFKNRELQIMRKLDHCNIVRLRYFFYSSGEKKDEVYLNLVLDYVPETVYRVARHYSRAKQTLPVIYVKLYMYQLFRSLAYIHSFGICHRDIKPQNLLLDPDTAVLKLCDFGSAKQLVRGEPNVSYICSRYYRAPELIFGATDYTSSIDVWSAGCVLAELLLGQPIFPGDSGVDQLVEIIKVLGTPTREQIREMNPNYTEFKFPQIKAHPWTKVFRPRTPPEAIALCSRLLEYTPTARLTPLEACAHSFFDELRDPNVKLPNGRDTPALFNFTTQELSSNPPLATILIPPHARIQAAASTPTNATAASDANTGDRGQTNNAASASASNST
For `COc1ccc(CNC(=O)Nc2nc3ccc(C(=O)CBr)cc3[nH]2)cc1`, the TDI was “Active”.

Each compound was assayed against T1, Glycogen synthase kinase-3 beta (assay: Inhibition of recombinant human GSK3beta using prephosphorylated peptide as substrate measured after 30 mins by Kinase-glo luminescence assay).
Target sequence in this assay (P49841 whole entry): as the sequence (P49841 whole entry, looked up) above
`COc1ccc(CNC(=O)Nc2nc3ccc(C(=O)CBr)cc3s2)cc1` was tested, and the pIC50 was 6.11.
Compound `C#CC(=O)c1ccc2nc(NC(=O)NCc3ccc(OC)cc3)[nH]c2c1` has a pIC50 of 5.61.
`C=CC(=O)Nc1ccc2nc(NC(=O)NCc3ccc(OC)cc3)[nH]c2c1` gave a pIC50 of under 5.00.
Compound `C=CC(=O)c1ccc2nc(NC(=O)NCc3ccc(OC)cc3)sc2c1` has a pIC50 of 5.39.
With `C=CC(=O)Nc1ccc2nc(NC(=O)NCc3ccc(OC)cc3)sc2c1` the pIC50 was under 5.00.
Work on `COc1ccc(CNC(=O)Nc2nc3ccc(C#N)cc3[nH]2)cc1` yielded a pIC50 of 7.07.
In the case of `COc1ccc(CNC(=O)Nc2nc3ccc(C(C)=O)cc3s2)cc1`, the pIC50 was 5.65.
`C=CC(=O)c1ccc2nc(NC(=O)NCc3ccc(OC)cc3)[nH]c2c1` gave a pIC50 of 5.74.
For `COc1ccc(CNC(=O)Nc2nc3ccc(C(C)=O)cc3[nH]2)cc1`, the pIC50 was 6.59.
`COc1ccc(CNC(=O)Nc2nc3ccc(C(=O)CBr)cc3[nH]2)cc1` gave a pIC50 of 6.89.
`COc1ccc(CNC(=O)Nc2nc3ccc(C#N)cc3s2)cc1` gave a pIC50 of 6.96.
`C#CC(=O)c1ccc2nc(NC(=O)NCc3ccc(OC)cc3)sc2c1` gave a pIC50 of 5.38.

Each compound was assayed against T1, Glycogen synthase kinase-3 beta (assay: Time-dependent irreversible inhibition of recombinant human GSK3beta at 0.05 to 0.1 uM using prephosphorylated peptide as substrate by Kinase-glo luminescence assay).
Summary of the method: as §1
Target sequence in this assay (P49841 whole entry, looked up): as above
`COc1ccc(CNC(=O)Nc2nc3ccc(C#N)cc3[nH]2)cc1` was tested, and the TDI was “Active”.
